Experiments:
[1] = melting temperature; fluorescence melt of hairpins on a sequencing array, two-state fit, raised by 9.35 °C to match UV melts; conditions: sodium 0.088 M
Method in brief: (§1)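 Hairpins were imaged by Cy3 fluorescence on a sequenced MiSeq flow cell with annealed Cy3 and quencher oligos, in 50 mM Na-HEPES pH 8.0, 25 mM NaCl, in 2.5 °C steps up to 60 °C. Bootstrapped two-state fits of normalised signals gave melting temperature and folding enthalpy. Four replicates were combined by inverse variance, and fitted temperatures were raised by 9.35 °C to match UV melts.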

[2] = folding enthalpy; higher = less favourable; fluorescence melt of hairpins on a sequencing array, two-state fit; conditions: sodium 0.088 M
Method in brief: as §1

Sequence	Tm [1]	folding enthalpy [2]
GAGGGCGAAAGCCAACTC ((((((....)))..)))	41.7 °C	-13 kcal/mol
GGAAGCGAAAGCTACTCC ((((((....)))..)))	30.8 °C	-13.3 kcal/mol
CGTGGACGGAAACGTACG (((..(((....))))))	36.6 °C	-20.3 kcal/mol
GCCCCGCGAAAGCGATGC ((..(((....)))..))	34.2 °C	-11.7 kcal/mol
CGTTAGCGGAAACGCACG (((..(((....))))))	39.8 °C	-18.1 kcal/mol
GAGTCACCGAAAGGTCTC (((..(((....))))))	28.1 °C	-12.6 kcal/mol
GATCATATCTATGATC ((((((....))))))	48.5 °C	-41.6 kcal/mol
GTACTCGAAAGAGTAC ((((((....))))))	61 °C	-36.2 kcal/mol
GGCTCCGGAAACGGAACC ((.((((....)))).))	51.1 °C	-28.9 kcal/mol
GCTACCCGAAAGGGCAGC (((.(((....))).)))	57.8 °C	-32.9 kcal/mol
GCAATGCGAAAGCAAAGC ((..(((....)))..))	38 °C	-14.6 kcal/mol
GATCGAATCATCGATC ((((((....))))))	51.9 °C	-35.7 kcal/mol
GCCTACGGAAACGTAAGC ((.((((....)))).))	36.1 °C	-19.8 kcal/mol
GATCTGGTGTCAGATC ((((((....))))))	49.8 °C	-35.2 kcal/mol
GGGTAGCGAAAGCTCCCC (((.(((....))).)))	55.1 °C	-28 kcal/mol
GTCCGCGAAAGCGTGAC ((((((....))).)))	58 °C	-19.8 kcal/mol
GATCCGCTAACGGATC ((((((....))))))	58.8 °C	-37.2 kcal/mol
GCCTGAGGAAACTCGGGC (((.(((....))).)))	57.4 °C	-40.8 kcal/mol
GATGAGGAAACTCATC ((((((....))))))	52.8 °C	-35 kcal/mol
GCAGTTGGAAACAGCTGC ((((.((....)).))))	54.5 °C	-31.9 kcal/mol
GGATAGAAATATCC (((((....)))))	36 °C	-17.5 kcal/mol
GATCAATCTTTTGATC ((((((....))))))	46.5 °C	-34.1 kcal/mol
GAACAGGGAAACCTGCTC ((.((((....)))).))	37.1 °C	-18.8 kcal/mol

Sequence	Tm [1]	folding enthalpy [2]
CGTCCGGAAACGGGCACG ((((((....)))..)))	38.9 °C	-12.4 kcal/mol
GCGCTGCGAAAGCGCCGC (((..((....))..)))	61.6 °C	-9.61 kcal/mol
GTCCCTCGAAAGAGTGAC (((.(((....))).)))	45.3 °C	-31.9 kcal/mol
GTCTATCGAAAGATGGAC (((.(((....))).)))	51.7 °C	-30.9 kcal/mol
GGGCGACGAAAGTCTCCC (((.(((....))).)))	53.6 °C	-43.2 kcal/mol
GCAGTGCGAAAGCATAGC ((..(((....)))..))	55.4 °C	-15.8 kcal/mol
GTAGTACGAAAGTATAC (((.(((....))))))	32 °C	-17.1 kcal/mol
GAAAGAGAAATCTTTC ((((((....))))))	36.8 °C	-18.2 kcal/mol
GCTGGTGGAAACGCTAGC (((.(.(....).).)))	41.2 °C	-26.8 kcal/mol
GATCCGACAGCGGATC ((((((....))))))	54 °C	-34.2 kcal/mol
GAAAGCGGAAACGCTTTC (((((((....)))))))	65.5 °C	-41 kcal/mol
GATCGTCTGCACGATC ((((((....))))))	55.3 °C	-38.3 kcal/mol
GCAGTGGGAAACCGCTGC ((((.((....)).))))	62.1 °C	-49.4 kcal/mol
GCAAATGGAAACATTTAC (.(((((....))))).)	28.1 °C	-13.5 kcal/mol
GATCGTGCTGACGATC ((((((....))))))	55.8 °C	-36.4 kcal/mol
GCGTTTTACGC ((((...))))	60.6 °C	-23 kcal/mol
GTCCTGGGAAACCGGGAC ((((.((....)).))))	55.7 °C	-39.2 kcal/mol
GCAGCTGGAAACAGCCGC ((.((((....)))).))	50.6 °C	-29.3 kcal/mol
CGTGTTCGGAAACGAACG (((..(((....))))))	42.1 °C	-8.25 kcal/mol
GCCGTCTCGAAAGAGGGC (((..(((....))))))	50.6 °C	-24.9 kcal/mol
GATCTCGCTTGAGATC ((((((....))))))	54.4 °C	-36.8 kcal/mol
GGATTTCGAAAGAATCC (((.(((....))))))	41.3 °C	-28.8 kcal/mol
GTAATAGGAAACTATTGC (.(((((....))))).)	34.2 °C	-18.7 kcal/mol

— the array DNA melting data of Ke et al. (doi:10.1101/2024.01.08.574731)
